The source of these data is ChEMBL document CHEMBL1142267, “Optimization of alpha-ketooxazole inhibitors of fatty acid amide hydrolase” (J Med Chem, 2008).

The target in assay [1] is T1, Fatty-acid amide hydrolase 1 (Rattus norvegicus, UniProt P97612).
T1 sequence (P97612 whole entry): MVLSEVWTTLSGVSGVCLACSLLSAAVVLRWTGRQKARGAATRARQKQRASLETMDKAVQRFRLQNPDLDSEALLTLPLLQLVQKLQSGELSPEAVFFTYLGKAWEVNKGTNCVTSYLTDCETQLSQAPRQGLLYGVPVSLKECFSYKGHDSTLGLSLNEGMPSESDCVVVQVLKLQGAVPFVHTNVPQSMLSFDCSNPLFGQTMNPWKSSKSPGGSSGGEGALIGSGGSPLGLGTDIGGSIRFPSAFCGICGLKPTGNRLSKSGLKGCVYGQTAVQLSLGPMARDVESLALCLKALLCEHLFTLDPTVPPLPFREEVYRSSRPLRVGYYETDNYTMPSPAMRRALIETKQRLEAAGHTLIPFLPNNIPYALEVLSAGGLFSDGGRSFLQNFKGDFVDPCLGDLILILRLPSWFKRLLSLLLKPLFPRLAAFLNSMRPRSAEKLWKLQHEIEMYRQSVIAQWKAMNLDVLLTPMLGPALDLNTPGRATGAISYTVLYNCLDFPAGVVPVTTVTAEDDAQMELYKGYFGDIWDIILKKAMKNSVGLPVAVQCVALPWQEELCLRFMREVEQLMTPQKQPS
The assay can be described thus: Inhibition of rat recombinant FAAH expressed in Escherichia coli.

In assay [2] the target is T2, Fatty-acid amide hydrolase 1 (Homo sapiens, UniProt O00519).
T2 sequence (O00519 whole entry): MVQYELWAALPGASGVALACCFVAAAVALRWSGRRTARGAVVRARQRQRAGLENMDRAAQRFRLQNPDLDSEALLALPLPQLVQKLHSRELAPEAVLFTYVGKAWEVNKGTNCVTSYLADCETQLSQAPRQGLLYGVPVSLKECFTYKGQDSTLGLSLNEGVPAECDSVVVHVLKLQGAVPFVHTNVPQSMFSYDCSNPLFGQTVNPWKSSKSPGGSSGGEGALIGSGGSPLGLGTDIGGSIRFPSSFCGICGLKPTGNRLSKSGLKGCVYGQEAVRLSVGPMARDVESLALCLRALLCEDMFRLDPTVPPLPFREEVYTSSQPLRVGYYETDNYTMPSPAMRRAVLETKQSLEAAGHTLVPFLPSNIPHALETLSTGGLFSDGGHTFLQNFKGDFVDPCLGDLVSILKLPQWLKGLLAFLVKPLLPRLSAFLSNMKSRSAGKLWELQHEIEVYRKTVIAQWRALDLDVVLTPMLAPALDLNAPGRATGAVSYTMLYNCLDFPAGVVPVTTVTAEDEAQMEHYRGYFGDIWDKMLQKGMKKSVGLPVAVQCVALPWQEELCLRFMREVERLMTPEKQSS
The experiment in a line: Inhibition of human recombinant FAAH expressed COS7 cells. Format: cell-based, COS-7. An outline of the steps:
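Enzyme source was solubilized membrane lysate of COS-7 cells transiently transfected with full-length human FAAH cDNA. Substrate 10 µM 14C-oleamide in pH 9.0 Tris/EDTA/glycerol/Triton X-100/Hepes buffer at room temperature, with three inhibitor concentrations. Reactions quenched in 0.1 N HCl at three time points, then EtOAc extraction and TLC of oleamide versus oleic acid. Ki from Dixon plot.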

A further assay concerns the target T3, Liver carboxylesterase 1 (Homo sapiens, UniProt P23141).
T3 sequence (P23141 whole entry): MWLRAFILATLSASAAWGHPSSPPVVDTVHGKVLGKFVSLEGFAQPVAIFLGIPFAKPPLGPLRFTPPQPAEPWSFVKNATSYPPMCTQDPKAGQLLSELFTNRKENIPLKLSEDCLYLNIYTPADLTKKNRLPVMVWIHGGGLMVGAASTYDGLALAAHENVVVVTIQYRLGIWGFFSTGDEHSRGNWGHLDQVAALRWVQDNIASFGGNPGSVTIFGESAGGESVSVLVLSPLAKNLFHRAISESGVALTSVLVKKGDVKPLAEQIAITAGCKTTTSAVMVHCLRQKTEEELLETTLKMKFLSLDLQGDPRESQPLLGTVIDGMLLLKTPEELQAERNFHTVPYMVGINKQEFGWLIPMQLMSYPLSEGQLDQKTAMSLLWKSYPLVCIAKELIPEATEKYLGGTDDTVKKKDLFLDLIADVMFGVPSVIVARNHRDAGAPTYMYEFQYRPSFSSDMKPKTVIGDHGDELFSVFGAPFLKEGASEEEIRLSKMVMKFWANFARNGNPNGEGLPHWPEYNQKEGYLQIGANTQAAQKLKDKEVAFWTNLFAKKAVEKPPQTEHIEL

Assay [3] addresses T4, Neutral cholesterol ester hydrolase 1 (Homo sapiens, UniProt Q6PIU2).
T4 sequence (Q6PIU2 whole entry): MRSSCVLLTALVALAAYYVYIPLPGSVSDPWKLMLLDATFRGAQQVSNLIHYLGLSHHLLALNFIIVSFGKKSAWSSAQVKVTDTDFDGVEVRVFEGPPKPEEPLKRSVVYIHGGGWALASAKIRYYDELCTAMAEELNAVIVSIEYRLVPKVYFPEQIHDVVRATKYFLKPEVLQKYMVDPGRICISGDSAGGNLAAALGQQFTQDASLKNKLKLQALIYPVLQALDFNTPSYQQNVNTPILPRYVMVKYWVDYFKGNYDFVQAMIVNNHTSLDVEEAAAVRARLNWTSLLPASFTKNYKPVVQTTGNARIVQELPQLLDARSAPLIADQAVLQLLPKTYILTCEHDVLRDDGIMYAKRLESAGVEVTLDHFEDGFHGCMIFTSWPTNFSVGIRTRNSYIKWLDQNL
The experiment in a line: Inhibition of KIAA1363.

Assay [4] in a line: Selectivity for rat recombinant FAAH over KIAA1363.
Assay [5] can be described thus: Selectivity for TGH over rat recombinant FAAH.
Assay [6] is described as follows: Selectivity for rat recombinant FAAH over TGH.
The target of assay [7] is T2, Fatty-acid amide hydrolase 1.

Broadly, the Ki is the equilibrium dissociation constant of an inhibitor or competing ligand from its target. With `O=C(CCc1ccc(Oc2ccccc2)cc1)c1ncc(C(F)(F)F)o1`, the inhibition constant (Ki) in assay [1] stood at 0.002 µM; in assay [2], 0.001 µM.
Broadly, the IC50 is the concentration that gives 50% inhibition. Consider `O=C(CCc1ccc(Oc2ccccc2)cc1)c1ncco1`, for which the figures for the IC50 (in assay [1]; against Liver carboxylesterase 1; in assay [3]) were 0.5 µM, 0.03 µM and above 100 µM, respectively. The Ki in assay [1] amounted to 0.077 µM. Further, the Ratio IC50 in assay [4] is above 200; in assay [6], 0.06. The Selectivity ratio in assay [5] was found to be 1.
For `O=C(CCc1ccc(-c2ccccc2)cc1)c1ncco1`, the IC50 in assay [1] was 0.18 µM; at Liver carboxylesterase 1, 0.0045 µM; in assay [3], above 100 µM. In addition, in assay [1], the Ki worked out at 0.016 µM. Further, the Ratio IC50 in assay [4] was above 550; in assay [6], 0.025. In addition, in assay [5], the Selectivity ratio turned out to be 1.
For the molecule `O=C(O)c1cccc(-c2cnc(C(=O)CCc3ccc(COc4ccccc4)cc3)o2)n1`, the results for the IC50 (in assay [1]; against Liver carboxylesterase 1; in assay [3]) were 0.04 µM, 26 µM and above 100 µM, respectively. For the same molecule, the Ratio IC50 is above 2500 in assay [4] and 650 in assay [6].
As for `O=C(CCc1ccc(COc2ccccc2)cc1)c1ncco1`, the IC50 in assay [1] was 0.27 µM; against Liver carboxylesterase 1 it was 0.27 µM; in assay [3], above 100 µM. In assay [1], the Ki was 0.025 µM. In addition, the values for the Ratio IC50 in assay [4] and in assay [6] were above 370 and 1, respectively. Further, the Selectivity ratio in assay [5] was 1.
`CCCCCCCC/C=C\CCCCCCCC(=O)c1ncco1` showed a Ki in assay [7] of 0.1 µM.
As to `O=C(O)c1cccc(-c2cnc(C(=O)CCc3ccc(-c4ccccc4)cc3)o2)n1`, the IC50 in assay [1] was 0.006 µM; on Liver carboxylesterase 1, above 100 µM; in assay [3] it was above 100 µM. Besides, the Ratio IC50 in assay [4] and in assay [6] was above 17000 throughout.
Regarding `O=C(O)c1cccc(-c2cnc(C(=O)CCc3ccc(Oc4ccccc4)cc3)o2)n1`, the IC50 in assay [1] is 0.02 µM; at Liver carboxylesterase 1, above 100 µM; in assay [3], above 100 µM. Further, the Ratio IC50 in assay [4] and in assay [6] was above 5000 each time.
`N#Cc1cnc(C(=O)CCc2ccc(COc3ccccc3)cc2)o1`: the IC50 is 0.002 µM in assay [1], 0.1 µM on Liver carboxylesterase 1 and 19 µM in assay [3]. In addition, the results for the Ki in assay [1] and in assay [2] were 0.0005 µM and 0.00051 µM, respectively. Besides, the Ratio IC50 was 9500 in assay [4] and 50 in assay [6]. In assay [4], the Selectivity ratio was above 1000.
For `O=C(CCc1ccc(COc2ccccc2)cc1)c1ncc(C(F)(F)F)o1`, the Ki came to 0.0008 µM in assay [1] and 0.00067 µM in assay [2].
For `N#Cc1cnc(C(=O)CCc2ccc(Oc3ccccc3)cc2)o1`, the IC50 in assay [1] came to 0.005 µM; against Liver carboxylesterase 1 it was 0.016 µM; in assay [3] it was 20 µM. Besides, the Ki in assay [1] came out at 0.0008 µM; in assay [2], 0.00085 µM. Also, the Ratio IC50 in assay [4] is 4000; in assay [6] it was 3. Besides, the Selectivity ratio in assay [4] was above 1000.
